# Values joined by “and” are separate entries in the source; they are usually repeats but may differ in a detail not shown here. Equal entries are not always repeated.
# Assays:
# [1] = test system: relapsed/refractory MM and NHL; assay: Tumour response by standard criteria for MM and NHL; type: in vivo, human; conditions: for Duration of sustained SD: one patient
# How it was run: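 Best tumour response was assessed over all cycles of single-agent treatment. The agent was given by 1-h IV infusion on days 1–5 of each 14-day cycle, at 14–176 mg m⁻². Treatment continued for up to 12 months or until progression, unacceptable toxicity or withdrawal. Intrapatient escalation was allowed after at least two cycles. Chemotherapy, radiotherapy and corticosteroids were excluded. Responses were summarised descriptively by dose level.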
# Hsp90 = conditions: ref Nakashima et al, 2010; Ishii et al, 2012; cited from earlier work
# [2] = 25 evaluable patients, all doses
smiles,measurement,setting,value
CCc1c(O)cc(O)c(C(=O)c2ccc(OCCN3CCOCC3)c(OC)c2)c1CC(=O)N(CCOC)CCOC [KW-2478],"Progressive disease, MM patients",[1]; 21 evaluable MM patients,4.8%
same,"Stable disease (SD), MM patients",[1]; 21 evaluable MM patients,95.2%
same,Evaluable patients with stable disease (disease stabilisation rate),[1]; [2],96%
same,Overall disease control rate,[1]; [2],96.0%
same,Patients with SD lasting ⩾3 months,[1]; all doses,Eight
same,Patients with SD lasting ⩾6 months (free of disease progression),[1]; all doses,five
same,Complete or partial responses,[1]; best tumour response over all cycles,No patients achieved complete or partial responses
same,"Stable disease (SD), NHL patients",[1]; four evaluable NHL patients,100%
same,Duration of response,"[1]; individual patient, MM, 99 mg m^–2",3.1 months
same,Duration of response,"[1]; individual patient, NHL, 99 mg m^–2",1.5 months
same,Duration of response,"[1]; individual patient, NHL, 176 mg m^–2",1.3 months
same,Duration of response,"[1]; individual patients, MM, 14 mg m^–2",1 months and 1.4 months
same,Duration of response,"[1]; individual patients, MM, 28 mg m^–2",11.3 months and 0.8 months and 1.8 months
same,Duration of response,"[1]; individual patients, MM, 47 mg m^–2",1.3 months and 1 months
same,Duration of response,"[1]; individual patients, MM, 71 mg m^–2",1.1 months and 5.1 months
same,Duration of response,"[1]; individual patients, MM, 132 mg m^–2",1.4 months and 8.8 months and 12.9 months
same,Duration of response,"[1]; individual patients, MM, 176 mg m^–2",3.5 months and 1.3 months and 11.9 months and 2 months
same,Duration of response,"[1]; individual patients, NHL, 132 mg m^–2",1.4 months and 8.2 months
same,Duration of sustained SD,[1]; 132 mg m^–2 cohort,12.9 months
same,Duration of sustained SD,[1]; 176 mg m^–2 cohort,11.9 months
same,Binding affinity to Hsp90,Hsp90,high binding affinity

# Reference: paper PMC4716540 (British Journal of Cancer, 2015)
